Screening data deposited in PubChem BioAssay by several laboratories.
This is one part of a sample in which hits are shown more often than they occur.
CHOP inhibitor: inhibitors of CHOP promoter induction, primary screen, cell-based, unfolded protein response, luciferase reporter | CHO-K1 CHOP-promoter luciferase, tunicamycin-induced, 15-18 h | inhibition, % at 10 µM | actives 3.8% (n = 220,000);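 active means compounds that reduced the stress-induced luciferase reporter signal by more than about 70% of percent inhibition, limit read from the data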;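 further: 0% = tunicamycin plus vehicle and 100% = wells without tunicamycin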
UPR XBP1 act: activators of adaptive XBP1 UPR arm, primary screen, cell-based, CHO-XBP1 luciferase reporter, luminescence, uHTS | IRE1-XBP1 UPR activation; percent of tunicamycin response, DMSO as zero | AID 463104, 2010 | activation, % at 20 µM | actives 0.33% (n = 330,000);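 active means versus positive control, 20 µM dose yields 30% or more activation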;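 further: 100% = tunicamycin at 10 µg/mL and 0% = DMSO only wells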
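Material: CHO-XBP1 cells stably carrying IRE1-XBP1-driven luciferase reporter | Medium: F12 with 10% serum | Compound dosing: 20 µM single concentration, DMSO 1% | Incubation: Overnight seeding at 37 °C, 6 h compound treatment at 37 °C | Detection: Steady-Glo luminescence read | Read-out basis: % activation of reporter signal versus tunicamycin and DMSO controls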
CHOP UPR activ: activators of apoptotic CHOP UPR arm, primary screen, cell-based, CHO-CHOP luciferase reporter, luminescence, uHTS; UPR activation; percent of tunicamycin response over DMSO baseline; activation, % at 10 µM; actives 0.34% (n = 330,000); AID 449763, 2010;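 active means at 10 µM dose, activation of 40% or more, normalized to positive control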;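 further: 100% = tunicamycin at 10 µg/mL and 0% = DMSO alone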
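assay system = CHO CHOP reporter cells | amount = 500 CHO-CHOP cells per well | buffer or medium = F12 with 10% FBS | incubation = 16-18 h cell attachment, then 6 h compound exposure, 37 °C | detection = luminescence read with Steady-Glo | read-out = percent activation relative to tunicamycin control | controls = tunicamycin high control, DMSO low control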
FXN GAA850 act: FXN promoter activators, primary screen, cell-based, luciferase luminescence, HEK293 lucGAA850; HEK293 lucGAA850 FXN promoter luciferase reporter, 24 h; percent of 10 µM SAHA response; activation, % at 6 µM; actives 0.56% (n = 360,000);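 active means activation above the average of all compounds screened plus 3 SD, cutoff fixed separately per campaign, cut at about 7.5% in these data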;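 further: 0% = DMSO wells and 100% = 10 µM SAHA wells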
* hit, by the source's call; / = no result given.

SMILES	CHOP inhibitor	UPR XBP1 act	CHOP UPR activ	FXN GAA850 act
CCOC(=O)c1cc(CC)sc1NC(=O)CC1Sc2ccc(C(F)(F)F)cc2NC1=O (centres undefined)	81.9*	-1.1	0.5	2.1
O=C(NCc1ccco1)c1cc2n(n1)C(C(F)(F)F)CC(c1ccc(Br)cc1)N2 (centres undefined)	76.6*	0.4	1.9	0.9
COc1ccc(NC(=S)N/N=C2/CCCc3c(C)cc(C)cc32)cc1	77.3*	5.3	0.1	2.6
OC(CNCCC(c1ccccc1)c1ccccc1)COc1ccccc1 (centres undefined)	74.3*	2.3	-1.8	-2.9
CC(C)[C@H](NC(=O)c1ccco1)C(=O)Nc1ccc(N2CCCCCC2)cc1	/	/	/	0.6
O=C(COc1ccc([N+](=O)[O-])cc1)NNC(=O)C1COc2ccccc2O1 (centres undefined)	/	/	/	0.7
CCOc1ccc(Br)cc1C(=O)Nc1ccc(C(=O)NCC(C)C)cc1	82.6*	5.2	-0.1	1.2
COc1ccc(C(=O)NCC(C)(C)SCc2c(C)cc(C)cc2C)cc1	73.4*	-2.7	-2.1	0.3
CC(C)C#Cc1cnc2c(c1)C(=O)N([C@@H](C)CO)C[C@@H](C)[C@H](CN(C)Cc1cccc(F)c1)O2	/	/	/	1.7
COc1ccc(-c2cc(C(F)(F)F)nc(N)n2)cc1	8.1	3.8	3.6	6.2
OC[C@@H]1CN(Cc2ccc(-c3ccccc3)cc2)C[C@H](n2cnc3c(NCc4ccc(F)cc4)ncnc32)O1	/	/	/	-6.4
CC(O)(c1cccnc1)c1nc(-c2cc(F)cc(F)c2)cs1 (centres undefined)	/	/	/	0.6
CC(=O)N(C(C)=O)c1ncnc2c1c(-c1ccc(Cl)cc1)nn2C(C)(C)C	52.4	-1.8	1.4	2.9
NC(=O)CC(NC(=O)Cc1cccc2ccccc12)c1ccc(NCCc2ccc(F)cc2)c([N+](=O)[O-])c1 (centres undefined)	59.3	0.1	-0.4	0.6
CCCCC(=O)N(C)c1c(CC)nc2c(OCc3cc(Cl)cc(Cl)c3)cccn12	/	/	/	-1.3
S=C(NNc1ccnc2cc(Cl)ccc12)Nc1ccccc1Cl	95.7*	5.6	22.9	2.6
Cc1ccc2[nH]c(=O)c(CN(Cc3ccccc3)Cc3nnnn3C3CCCC3)cc2c1	75.9*	-2.2	4.1	6.5
Cn1c(=O)c(C(=O)Nc2ccccn2)c(O)c2ccccc21	71.9*	-1.5	4.2	2.5
O=C(N/N=C/c1cc(Cl)ccc1O)c1ccc(Br)cc1	79.9*	/	/	-4.2
CC(N)c1csc(Nc2nccc(C(F)(F)F)n2)n1 (centres undefined)	/	/	/	0.0
CC(=N\Nc1ccc(Cl)cc1)/C(=N/O)C(=O)Nc1ccccc1	5.1	-2.0	-0.6	0.5
CCOC(=O)C(=N/O)/C(C)=N/NC(=O)C(=O)Nc1ccc(Cl)cc1	72.7*	-1.9	6.3	0.1
CC(=O)C1=C(O)C(=O)N(c2cc(C(C)(C)C)on2)C1c1ccc(C(C)C)cc1 (centres undefined)	72.5*	-0.3	-0.3	0.6
CCn1ccnc1CN(C)Cc1cn(-c2ccc(C)cc2)nc1-c1cccc(C)c1	82.6*	-0.2	1.0	-0.3
NS(=O)(=O)c1ccc(N2N=C(c3ccccc3)CC2c2cccc(F)c2)cc1 (centres undefined)	83.0*	/	/	2.4
SMILES	CHOP inhibitor	UPR XBP1 act	CHOP UPR activ	FXN GAA850 act
Cn1cc([N+](=O)[O-])c(C(=O)Nc2ccc(Br)cn2)n1	-11.8	-3.2	1.4	1.6
CSc1ncnc2c1ncn2CCCNCc1ccc(C)o1	/	/	/	-0.3
CNS(=O)(=O)c1cccc(C(=O)OCC(=O)/C=C2/N(C)c3ccccc3C2(C)C)c1	72.8*	-2.4	-1.3	2.5
Clc1ccc(OCc2nnc(SCc3nnc(-c4ccccc4)o3)o2)c(Cl)c1	76.5*	-2.9	1.6	-0.8
CCCCc1ccc(-c2csc(/C(C#N)=C\c3ccc(C)o3)n2)cc1	-23.4	-2.5	0.4	-0.4
CN(Cc1ccc(-n2cccn2)cc1)C(=O)c1cnn2c1NC(c1ccco1)CC2C(F)(F)F (centres undefined)	76.4*	/	/	-3.0
CCc1nc2ccc(C(=O)Nc3ccc(Cl)c(Cl)c3)cn2c1N(C)Cc1ccc(OC)cc1	/	/	/	-0.1
Cc1ccccc1OCC(O)CN1CCN(CC(O)COc2ccccc2C)CC1 (centres undefined)	2.3	-0.6	0.5	-1.7
CCN1C(=O)[C@H]2[C@@H](c3ccc(C)cc3)N3C(=O)N(c4cccc(Br)c4)C(=O)[C@@]3(C)[C@H]2C1=O	/	/	/	2.7
